These results are taken from BindingDB's records for doi:10.1021/np070447m (2008).

In general, IC50 refers to the point on the concentration scale where inhibition reaches its midpoint.

SMILES strings stand for the structures.

In assay [1] the target is Cyclin-dependent kinase 2 (Homo sapiens, UniProt P24941). The assay can be described thus: Inhibition of recombinant CDK2/CycA. The gist of the method: (§1)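 Purified recombinant kinase, 50 µL reaction. 1 µM [γ-33P]-ATP with substrate; compound added in 10% DMSO. Tested over several concentrations; IC50 in g/mL.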
In assay [2] the target is T1, Serine/threonine-protein kinase PLK4 (Homo sapiens, UniProt O00444).
T1 sequence (O00444 whole entry): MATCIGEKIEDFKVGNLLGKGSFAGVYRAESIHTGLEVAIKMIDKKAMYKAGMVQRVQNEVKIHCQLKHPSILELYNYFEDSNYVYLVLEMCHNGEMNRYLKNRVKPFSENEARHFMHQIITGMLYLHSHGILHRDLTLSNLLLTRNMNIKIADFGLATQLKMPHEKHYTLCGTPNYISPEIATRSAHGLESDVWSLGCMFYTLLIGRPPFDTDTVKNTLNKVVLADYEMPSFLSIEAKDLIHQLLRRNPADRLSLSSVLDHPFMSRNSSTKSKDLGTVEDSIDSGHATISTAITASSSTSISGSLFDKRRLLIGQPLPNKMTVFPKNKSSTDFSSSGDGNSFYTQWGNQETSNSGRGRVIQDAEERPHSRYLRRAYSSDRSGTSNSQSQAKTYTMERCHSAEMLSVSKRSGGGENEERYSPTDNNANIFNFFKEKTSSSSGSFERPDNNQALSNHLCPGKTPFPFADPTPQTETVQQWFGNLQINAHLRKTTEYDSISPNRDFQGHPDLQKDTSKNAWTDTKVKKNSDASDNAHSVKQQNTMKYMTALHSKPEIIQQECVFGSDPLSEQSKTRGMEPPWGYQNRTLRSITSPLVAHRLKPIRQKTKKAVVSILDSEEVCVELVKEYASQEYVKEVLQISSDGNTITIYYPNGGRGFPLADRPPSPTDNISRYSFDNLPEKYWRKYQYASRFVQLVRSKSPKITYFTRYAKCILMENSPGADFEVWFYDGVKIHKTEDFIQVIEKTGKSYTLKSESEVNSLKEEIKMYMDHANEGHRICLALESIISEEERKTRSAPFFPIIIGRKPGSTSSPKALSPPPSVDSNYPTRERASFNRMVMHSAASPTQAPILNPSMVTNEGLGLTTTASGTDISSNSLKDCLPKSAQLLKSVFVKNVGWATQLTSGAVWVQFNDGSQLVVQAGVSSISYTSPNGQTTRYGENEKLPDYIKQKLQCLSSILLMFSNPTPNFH
Put plainly: Inhibition of recombinant SAK.

Assay [3] addresses Receptor tyrosine-protein kinase erbB-2 (Homo sapiens, UniProt P04626). The assay can be described thus: Inhibition of recombinant ERBB2.
Assay [4] concerns the target Casein kinase II subunit alpha (Homo sapiens, UniProt P68400). The assay can be described thus: Inhibition of recombinant CK2alpha1. The gist of the method: as §1
The target of assay [5] is Mitogen-activated protein kinase kinase kinase 8 (Homo sapiens, UniProt P41279). Put plainly: Inhibition of recombinant COT.
For assay [6], the target named is Insulin-like growth factor 1 receptor (Homo sapiens, UniProt P08069). Put plainly: Inhibition of recombinant IGF1R. The method in brief:
as §1

For assay [7], the target named is Serine/threonine-protein kinase PLK1 (Homo sapiens, UniProt P53350). Put plainly: Inhibition of recombinant PLK1.
Assay [8] addresses Proto-oncogene tyrosine-protein kinase Src (Homo sapiens, UniProt P12931). The assay can be described thus: Inhibition of recombinant SRC. The gist of the method: as §1
A further assay has as its target T2, Ephrin type-B receptor 4 (Homo sapiens, UniProt P54760).
T2 sequence (P54760 whole entry): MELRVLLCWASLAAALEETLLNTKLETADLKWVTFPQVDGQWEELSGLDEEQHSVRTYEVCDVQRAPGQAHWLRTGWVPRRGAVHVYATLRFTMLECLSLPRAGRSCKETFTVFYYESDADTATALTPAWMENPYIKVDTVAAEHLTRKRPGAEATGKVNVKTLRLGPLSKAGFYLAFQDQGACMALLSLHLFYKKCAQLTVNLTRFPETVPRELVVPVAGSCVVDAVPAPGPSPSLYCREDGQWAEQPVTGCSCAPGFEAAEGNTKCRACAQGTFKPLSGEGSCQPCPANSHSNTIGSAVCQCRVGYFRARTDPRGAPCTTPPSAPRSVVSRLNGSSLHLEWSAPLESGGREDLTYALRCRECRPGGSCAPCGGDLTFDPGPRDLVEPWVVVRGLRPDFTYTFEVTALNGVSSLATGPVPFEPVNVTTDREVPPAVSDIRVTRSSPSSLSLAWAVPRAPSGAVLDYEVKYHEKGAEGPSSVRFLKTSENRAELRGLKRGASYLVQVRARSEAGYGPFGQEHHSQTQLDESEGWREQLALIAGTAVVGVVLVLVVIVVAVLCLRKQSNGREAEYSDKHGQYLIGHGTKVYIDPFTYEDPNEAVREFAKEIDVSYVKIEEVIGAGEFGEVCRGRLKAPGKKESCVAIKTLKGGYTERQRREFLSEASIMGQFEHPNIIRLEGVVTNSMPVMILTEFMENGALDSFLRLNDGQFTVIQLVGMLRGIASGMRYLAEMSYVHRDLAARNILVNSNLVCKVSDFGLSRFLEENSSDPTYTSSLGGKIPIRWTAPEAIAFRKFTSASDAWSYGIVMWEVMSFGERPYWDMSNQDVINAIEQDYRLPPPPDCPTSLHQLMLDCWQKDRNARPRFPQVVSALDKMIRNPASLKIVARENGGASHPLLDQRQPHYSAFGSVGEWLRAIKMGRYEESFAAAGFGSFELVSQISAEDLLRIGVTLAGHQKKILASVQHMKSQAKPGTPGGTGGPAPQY
Put plainly: Inhibition of recombinant EPHB4. The gist of the method: as §1

Assay [9] addresses RAC-alpha serine/threonine-protein kinase (Homo sapiens, UniProt P31749). Put plainly: Inhibition of recombinant AKT1. The gist of the method:
as §1

Sequence of Mitogen-activated protein kinase kinase kinase 8 (P41279 whole entry): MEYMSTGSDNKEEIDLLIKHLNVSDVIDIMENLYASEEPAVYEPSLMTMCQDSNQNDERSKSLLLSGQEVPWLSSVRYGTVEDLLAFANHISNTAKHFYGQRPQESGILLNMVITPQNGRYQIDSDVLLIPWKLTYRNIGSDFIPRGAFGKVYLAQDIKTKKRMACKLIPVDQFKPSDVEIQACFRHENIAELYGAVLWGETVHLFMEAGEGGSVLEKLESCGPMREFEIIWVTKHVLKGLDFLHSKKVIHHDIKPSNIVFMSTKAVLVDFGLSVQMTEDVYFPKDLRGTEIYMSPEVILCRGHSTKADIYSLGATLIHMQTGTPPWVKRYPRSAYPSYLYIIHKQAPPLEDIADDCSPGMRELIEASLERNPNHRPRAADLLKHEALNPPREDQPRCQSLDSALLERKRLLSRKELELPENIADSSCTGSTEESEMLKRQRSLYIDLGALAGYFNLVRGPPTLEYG
Sequence of Serine/threonine-protein kinase PLK1 (P53350 whole entry): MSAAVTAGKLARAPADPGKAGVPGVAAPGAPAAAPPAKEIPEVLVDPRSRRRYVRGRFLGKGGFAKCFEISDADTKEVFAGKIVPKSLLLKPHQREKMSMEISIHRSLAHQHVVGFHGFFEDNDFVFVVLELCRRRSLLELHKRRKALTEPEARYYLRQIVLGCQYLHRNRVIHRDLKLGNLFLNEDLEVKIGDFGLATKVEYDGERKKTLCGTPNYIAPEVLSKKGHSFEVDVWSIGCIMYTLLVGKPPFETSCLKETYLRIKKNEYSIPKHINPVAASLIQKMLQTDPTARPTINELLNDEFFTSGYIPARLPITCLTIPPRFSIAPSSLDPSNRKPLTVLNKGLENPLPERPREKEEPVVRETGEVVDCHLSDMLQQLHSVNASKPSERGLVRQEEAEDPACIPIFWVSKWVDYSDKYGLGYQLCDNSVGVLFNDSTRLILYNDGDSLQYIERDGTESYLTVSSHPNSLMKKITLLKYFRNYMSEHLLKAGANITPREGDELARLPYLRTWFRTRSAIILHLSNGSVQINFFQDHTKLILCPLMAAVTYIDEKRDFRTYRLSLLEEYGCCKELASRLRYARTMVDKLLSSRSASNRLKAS
Sequence of Casein kinase II subunit alpha (P68400 whole entry): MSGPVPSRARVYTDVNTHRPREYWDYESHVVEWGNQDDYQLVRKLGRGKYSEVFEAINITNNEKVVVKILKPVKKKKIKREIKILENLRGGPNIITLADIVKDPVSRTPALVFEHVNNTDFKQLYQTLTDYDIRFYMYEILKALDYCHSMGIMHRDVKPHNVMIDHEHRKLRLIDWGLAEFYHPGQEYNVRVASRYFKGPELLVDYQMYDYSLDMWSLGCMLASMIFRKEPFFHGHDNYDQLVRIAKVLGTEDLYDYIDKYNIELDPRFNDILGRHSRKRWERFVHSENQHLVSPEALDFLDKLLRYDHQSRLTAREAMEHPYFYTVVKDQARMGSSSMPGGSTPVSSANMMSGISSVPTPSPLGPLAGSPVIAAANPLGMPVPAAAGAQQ
Sequence of Insulin-like growth factor 1 receptor (P08069 31-736 limits assumed): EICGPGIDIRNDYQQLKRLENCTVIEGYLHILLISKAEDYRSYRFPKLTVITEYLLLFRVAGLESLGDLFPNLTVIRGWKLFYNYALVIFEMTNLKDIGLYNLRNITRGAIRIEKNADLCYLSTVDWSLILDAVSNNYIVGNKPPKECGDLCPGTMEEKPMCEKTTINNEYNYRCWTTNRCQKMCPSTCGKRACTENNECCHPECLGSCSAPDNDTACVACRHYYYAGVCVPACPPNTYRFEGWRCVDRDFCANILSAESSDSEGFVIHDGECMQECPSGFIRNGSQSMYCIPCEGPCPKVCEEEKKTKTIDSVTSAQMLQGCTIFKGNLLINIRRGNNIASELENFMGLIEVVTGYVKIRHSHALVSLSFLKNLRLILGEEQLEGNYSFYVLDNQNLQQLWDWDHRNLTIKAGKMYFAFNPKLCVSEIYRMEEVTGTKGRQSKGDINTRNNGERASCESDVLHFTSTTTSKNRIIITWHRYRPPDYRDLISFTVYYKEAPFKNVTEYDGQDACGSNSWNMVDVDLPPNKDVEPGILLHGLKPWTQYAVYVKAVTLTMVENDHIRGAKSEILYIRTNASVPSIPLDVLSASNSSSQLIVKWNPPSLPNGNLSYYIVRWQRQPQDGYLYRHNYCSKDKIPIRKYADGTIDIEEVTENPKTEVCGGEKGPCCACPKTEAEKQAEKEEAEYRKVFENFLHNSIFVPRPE
Sequence of Insulin-like growth factor 1 receptor (P08069 741-1367 limits assumed): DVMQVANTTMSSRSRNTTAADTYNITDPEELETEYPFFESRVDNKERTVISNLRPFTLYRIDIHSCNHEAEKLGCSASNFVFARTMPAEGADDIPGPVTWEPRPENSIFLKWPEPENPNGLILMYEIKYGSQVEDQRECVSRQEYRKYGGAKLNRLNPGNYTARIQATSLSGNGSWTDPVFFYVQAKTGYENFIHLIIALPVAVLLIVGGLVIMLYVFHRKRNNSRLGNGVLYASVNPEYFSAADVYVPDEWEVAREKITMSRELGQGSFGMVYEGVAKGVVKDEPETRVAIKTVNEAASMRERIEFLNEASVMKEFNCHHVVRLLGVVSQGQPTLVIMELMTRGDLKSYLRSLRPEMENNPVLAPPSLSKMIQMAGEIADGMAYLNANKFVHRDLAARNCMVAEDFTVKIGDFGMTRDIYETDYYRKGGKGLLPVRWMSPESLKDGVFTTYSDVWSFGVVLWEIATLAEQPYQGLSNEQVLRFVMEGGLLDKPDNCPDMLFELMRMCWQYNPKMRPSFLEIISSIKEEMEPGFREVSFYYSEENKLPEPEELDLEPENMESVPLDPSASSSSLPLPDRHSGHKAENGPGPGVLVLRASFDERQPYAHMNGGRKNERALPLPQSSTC
Sequence of RAC-alpha serine/threonine-protein kinase (P31749 whole entry): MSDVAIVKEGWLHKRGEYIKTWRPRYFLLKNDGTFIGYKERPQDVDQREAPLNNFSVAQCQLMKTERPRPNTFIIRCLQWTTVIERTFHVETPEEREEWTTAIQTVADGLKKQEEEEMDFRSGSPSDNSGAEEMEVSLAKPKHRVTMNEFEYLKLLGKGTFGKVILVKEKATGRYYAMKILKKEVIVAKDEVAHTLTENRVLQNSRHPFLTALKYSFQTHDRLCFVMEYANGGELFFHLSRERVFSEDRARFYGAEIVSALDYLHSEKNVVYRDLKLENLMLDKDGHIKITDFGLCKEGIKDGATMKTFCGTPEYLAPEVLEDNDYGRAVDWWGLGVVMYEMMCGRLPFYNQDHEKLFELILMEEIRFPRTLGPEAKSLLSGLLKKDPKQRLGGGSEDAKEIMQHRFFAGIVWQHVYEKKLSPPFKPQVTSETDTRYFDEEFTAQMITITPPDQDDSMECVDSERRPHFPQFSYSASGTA
Sequence of Proto-oncogene tyrosine-protein kinase Src (P12931 2-536 limits assumed): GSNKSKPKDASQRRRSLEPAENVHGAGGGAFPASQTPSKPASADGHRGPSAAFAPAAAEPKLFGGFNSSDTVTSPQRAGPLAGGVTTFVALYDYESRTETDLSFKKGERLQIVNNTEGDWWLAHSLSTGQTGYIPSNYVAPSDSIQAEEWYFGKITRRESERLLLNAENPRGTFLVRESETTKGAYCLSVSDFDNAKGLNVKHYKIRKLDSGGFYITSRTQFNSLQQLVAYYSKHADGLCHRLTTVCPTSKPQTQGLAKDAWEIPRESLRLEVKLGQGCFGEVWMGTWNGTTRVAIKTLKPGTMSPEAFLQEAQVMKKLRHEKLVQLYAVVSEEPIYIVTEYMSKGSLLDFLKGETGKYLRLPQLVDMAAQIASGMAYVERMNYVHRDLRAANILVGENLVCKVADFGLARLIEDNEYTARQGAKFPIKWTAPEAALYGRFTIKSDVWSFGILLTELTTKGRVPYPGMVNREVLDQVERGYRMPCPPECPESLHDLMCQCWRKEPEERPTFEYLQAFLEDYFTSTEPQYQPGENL

For `COc1cc(O)c2c(c1)-c1cc(O)c(O)cc1COC2=O` [Alterlactone], the half-maximal inhibitory concentration (IC50) in assay [1], in assay [2], in assay [3], in [4], in [5] and in assay [6] was over 34.6 µM each time. Moreover, the IC50 (in assay [7]; in [8]; at Ephrin type-B receptor 4; in [9]) was over 34.6 µM throughout.
Consider `COc1cc(O)c2c(c1)C1(OC2=O)C(=O)C(=O)CC1C` (stereo not given) [TALAROFLAVONE], for which the IC50 in [1], in [2], in assay [3], in assay [4], in [5] and in assay [6] was over 36.2 µM each time. The IC50 (in assay [7]; in [8]; at Ephrin type-B receptor 4; in assay [9]) was over 36.2 µM in each case.
